According to ChEMBL document CHEMBL1255247, “Induction of L1 and L2 beta-lactamases of Stenotrophomonas maltophilia” (2008):
Values after ≈ are worked out from the molar mass of the structure shown. Active and inactive are the calls of the source. The rule behind the calls is not given here.

Key:
[1] = tested on: Stenotrophomonas maltophilia; experiment: Antibacterial activity against Stenotrophomonas maltophilia isolate KJ by Etest; assay type: functional
[2] = tested on: Stenotrophomonas maltophilia; experiment: Antibacterial activity against Stenotrophomonas maltophilia isolate KJ deficient in L1 beta lactamase gene by Etest; assay type: functional
[3] = tested on: Stenotrophomonas maltophilia; experiment: Antibacterial activity against Stenotrophomonas maltophilia isolate KJ deficient in L2 beta lactamase gene by Etest; assay type: functional
[4] = tested on: Stenotrophomonas maltophilia; experiment: Induction of xylE gene expression in Stenotrophomonas maltophilia isolate KJ deficient in L1 beta lactamase gene assessed maximum catechol 2,3-dioxygenase activity at 50 ug/ml after 3 hrs; assay type: functional, organism-based
Summary of the method: (§1)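 xylE (catechol 2,3-dioxygenase) reporter induction in the L1 or L2 knockout of strain KJ. Overnight cultures were diluted to OD450 0.15 and grown 0.5 h at 37°C, then exposed to β-lactam inducer (default 50 μg/ml, 2.5 h). C23O activity was read in intact cells with OD450. 1 U = 1 nmol substrate/min; specific activity is U per A450 unit. Each experiment was run ≥3 times.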

[5] = tested on: Stenotrophomonas maltophilia; experiment: Induction of xylE gene expression in Stenotrophomonas maltophilia isolate KJ deficient in L2 beta lactamase gene assessed maximum catechol 2,3-dioxygenase activity at 50 ug/ml after 2.5 hrs; assay type: functional, organism-based; summary of the method: as §1
[6] = tested on: Stenotrophomonas maltophilia; experiment: Induction of xylE gene expression in Stenotrophomonas maltophilia isolate KJ deficient in L1 beta lactamase gene assessed maximum catechol 2,3-dioxygenase activity at 1 ug/ml; assay type: functional, organism-based; summary of the method: as §1
[7] = tested on: Stenotrophomonas maltophilia; experiment: Induction of xylE gene expression in Stenotrophomonas maltophilia isolate KJ deficient in L2 beta lactamase gene assessed maximum catechol 2,3-dioxygenase activity at 1 ug/ml; assay type: functional, organism-based; summary of the method: as §1
[8] = tested on: Stenotrophomonas maltophilia; experiment: Antibacterial activity against Stenotrophomonas maltophilia isolate KJ deficient in L1 beta lactamase gene at 50 ug/ml; assay type: functional, organism-based
[9] = tested on: Stenotrophomonas maltophilia; experiment: Antibacterial activity against Stenotrophomonas maltophilia isolate KJ deficient in L2 beta lactamase gene at 50 ug/ml; assay type: functional, organism-based
[10] = tested on: Stenotrophomonas maltophilia; experiment: Ratio of induction of xylE gene expression in Stenotrophomonas maltophilia isolate KJ deficient in L1 beta lactamase gene to induction of xylE gene expression in Stenotrophomonas maltophilia isolate KJ deficient in L2 beta lactamase gene assessed as catechol 2,3-dioxygenase activity at 50 ug/ml; assay type: functional
[11] = tested on: Stenotrophomonas maltophilia; experiment: Antibacterial activity against Stenotrophomonas maltophilia isolate KJ deficient in L2 beta lactamase gene at 8 ug/ml; assay type: functional, organism-based
[12] = tested on: Stenotrophomonas maltophilia; experiment: Ratio of induction of xylE gene expression in Stenotrophomonas maltophilia isolate KJ deficient in L1 beta lactamase gene to induction of xylE gene expression in Stenotrophomonas maltophilia isolate KJ deficient in L2 beta lactamase gene assessed as catechol 2,3-dioxygenase activity at 8 ug/ml; assay type: functional
Summary of the method: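 xylE reporter (C23O) assay in L1- or L2-knockout mutants of strain KJ. Overnight cultures diluted to OD450 0.15 and grown 0.5 h at 37°C, then exposed to β-lactam inducer, by default for 2.5 h. C23O activity measured in intact cells with OD450 recorded. Specific activity is nmol substrate converted/min per A450 unit. At least three repeats.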

[13] = tested on: Stenotrophomonas maltophilia; experiment: Antibacterial activity against Stenotrophomonas maltophilia isolate KJ deficient in L1 beta lactamase gene at 16 ug/ml; assay type: functional, organism-based
[14] = tested on: Stenotrophomonas maltophilia; experiment: Ratio of induction of xylE gene expression in Stenotrophomonas maltophilia isolate KJ deficient in L1 beta lactamase gene to induction of xylE gene expression in Stenotrophomonas maltophilia isolate KJ deficient in L2 beta lactamase gene assessed as catechol 2,3-dioxygenase activity at 16 ug/ml; assay type: functional

SMILES	MIC [1] [µg/mL]	MIC [2] [µg/mL]	MIC [3] [µg/mL]	Activity [4]	Activity [5]	Activity [6]	Activity [7]	Activity [8]	Activity [9]	Ratio [10]	Activity [11]	Ratio [12]	Activity [13]	Ratio [14]
CO/N=C(\C(=O)N[C@@H]1C(=O)N2C(C(=O)O)=C(COC(N)=O)CS[C@H]12)c1ccco1 [CEFUROXIME]	2050 (≈ 4830 µM)	1020 (≈ 2410 µM)	1020 (≈ 2410 µM)	Active	Active	Active	Active	inactive	inactive	2.4	–	–	–	–
C[C@H]1[C@H](NC(=O)/C(=N\OC(C)(C)C(=O)O)c2csc(N)n2)C(=O)N1S(=O)(=O)O [AZTREONAM]	> 2050	> 2050	–	–	–	–	–	–	–	–	Active	7.9	–	–
CO[C@@]1(NC(=O)Cc2cccs2)C(=O)N2C(C(=O)O)=C(COC(N)=O)CS[C@@H]21 [CEFOXITIN]	1020 (≈ 2400 µM)	128 (≈ 299 µM)	1020 (≈ 2400 µM)	–	–	–	–	inactive	inactive	0.2	–	–	–	–
C[C@@H](O)[C@H]1C(=O)N2C(C(=O)O)=C(SCCNC=N)C[C@H]12 [IMIPENEM ANHYDROUS]	> 32	8 (≈ 26.7 µM)	> 32	–	–	–	–	–	–	–	–	–	–	–
CCN1CCN(C(=O)N[C@@H](C(=O)N[C@@H]2C(=O)N3C(C(=O)O)=C(CSc4nnnn4C)CS[C@H]23)c2ccc(O)cc2)C(=O)C1=O [CEFOPERAZONE]	128 (≈ 198 µM)	32 (≈ 49.6 µM)	64 (≈ 99.1 µM)	–	–	–	–	–	–	–	–	–	Active	1.4
CCN1CCN(C(=O)N[C@@H](C(=O)N[C@@H]2C(=O)N3[C@@H]2SC(C)(C)[C@@H]3C(=O)O)c2ccccc2)C(=O)C1=O [PIPERACILLIN]	1020 (≈ 1980 µM)	256 (≈ 495 µM)	512 (≈ 989 µM)	–	–	–	–	inactive	inactive	1.7	–	–	–	–
CO/N=C(\C(=O)N[C@@H]1C(=O)N2C(C(=O)O)=C(COC(C)=O)CS[C@H]12)c1csc(N)n1 [CEFOTAXIME]	256 (≈ 562 µM)	128 (≈ 281 µM)	128 (≈ 281 µM)	–	–	–	–	inactive	inactive	3.2	–	–	–	–
CC1(C)S[C@@H]2[C@H](NC(=O)[C@H](N)c3ccccc3)C(=O)N2[C@H]1C(=O)O [AMPICILLIN]	> 2050	> 2050	> 2050	–	–	–	–	inactive	inactive	0.9	–	–	–	–
C[C@@H](O)[C@H]1C(=O)N2C(C(=O)O)=C(S[C@@H]3CN[C@H](C(=O)N(C)C)C3)[C@H](C)[C@H]12 [MEROPENEM]	> 32	0.5 (≈ 1.3 µM)	> 32	–	–	–	–	–	–	–	–	–	–	–
CO/N=C(\C(=O)N[C@@H]1C(=O)N2C(C(=O)O)=C(CSc3nc(=O)c(O)nn3C)CS[C@H]12)c1csc(N)n1 [CEFTRIAXONE]	256 (≈ 462 µM)	128 (≈ 231 µM)	128 (≈ 231 µM)	–	–	–	–	inactive	inactive	5.5	–	–	–	–
CC1(C)S[C@@H]2[C@H](NC(=O)C(C(=O)O)c3ccccc3)C(=O)N2[C@H]1C(=O)O (some centres undefined) [CARBENICILLIN]	1020 (≈ 2710 µM)	1020 (≈ 2710 µM)	64 (≈ 169 µM)	–	–	–	–	inactive	inactive	3.4	–	–	–	–
CO/N=C(\C(=O)N[C@@H]1C(=O)N2C(C(=O)[O-])=C(C[N+]3(C)CCCC3)CS[C@H]12)c1csc(N)n1 [CEFEPIME]	64 (≈ 133 µM)	64 (≈ 133 µM)	4 (≈ 8.32 µM)	–	–	–	–	–	–	–	–	–	–	–
